From ChEMBL document CHEMBL1140578, “Solid-phase synthesis and biological evaluation of a uridinyl branched peptide urea library” (2007)
In brackets after ≈: the same amount, converted by molar mass. Activity calls are given as the source filed them. No cut-off for these calls is given here.

Legend:
Escherichia coli = experiment: Antimicrobial activity against Escherichia coli K12; type: functional, organism-based
Staphylococcus aureus = experiment: Antimicrobial activity against methicillin-susceptible Staphylococcus aureus; type: functional, organism-based
Bacillus subtilis = experiment: Antimicrobial activity against Bacillus subtilis; type: functional, organism-based
Bacillus anthracis = experiment: Antimicrobial activity against Bacillus anthracis Sterne; type: functional, organism-based
[1] = tested on: Mycobacterium tuberculosis; experiment: Antituberculosis activity against Mycobacterium tuberculosis H37Rv by micro-broth dilution method; type: functional
Procedure, shortened: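 M. tuberculosis H37Rv grown in Middlebrook 7H9 ADC medium and tested by microbroth dilution per CLSI guidelines, with 2×10^4 bacteria per well. Compounds were dissolved and diluted in DMSO (4 μl into 196 μl). The primary screen used 20, 10 and 5 μg/ml based on recovered yield. Resynthesized compounds were run as 1:1 serial dilutions from 200 to 1.56 μg/ml to give MIC90. Controls were no drug and isoniazid.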

Enterococcus faecalis = experiment: Antimicrobial activity against Enterococcus faecalis; type: functional, organism-based

CCCCCCNC(=O)N[C@@H](Cc1ccc(O)cc1)C(=O)N[C@@H](CNC(=O)[C@@H](N)Cc1c[nH]c2ccccc12)C(=O)NC[C@H]1O[C@@H](n2ccc(=O)[nH]c2=O)[C@H](O)[C@@H]1O
Activity (Escherichia coli): inactive
Activity (Staphylococcus aureus): inactive
Activity (Bacillus subtilis): inactive
Activity (Bacillus anthracis): inactive
MIC90 [1]: 12.5 µg/mL (≈ 15.5 µM)
Activity (Enterococcus faecalis): inactive

COc1ccc(NC(=O)N[C@@H](Cc2c[nH]c3ccccc23)C(=O)N[C@@H](CNC(=O)[C@@H](N)Cc2c[nH]c3ccccc23)C(=O)NC[C@H]2O[C@@H](n3ccc(=O)[nH]c3=O)[C@H](O)[C@@H]2O)cc1
Activity (Escherichia coli): inactive
Activity (Staphylococcus aureus): inactive
Activity (Bacillus subtilis): inactive
Activity (Bacillus anthracis): inactive
MIC90 [1]: 12.5 µg/mL (≈ 14.7 µM)
Activity (Enterococcus faecalis): inactive

CC(=O)c1cccc(NC(=O)N[C@@H](Cc2c[nH]c3ccccc23)C(=O)N[C@@H](CNC(=O)[C@@H](N)Cc2c[nH]c3ccccc23)C(=O)NC[C@H]2O[C@@H](n3ccc(=O)[nH]c3=O)[C@H](O)[C@@H]2O)c1
Activity (Escherichia coli): inactive
Activity (Staphylococcus aureus): inactive
Activity (Bacillus subtilis): inactive
Activity (Bacillus anthracis): inactive
MIC90 [1]: 50 µg/mL (≈ 57.9 µM)
Activity (Enterococcus faecalis): inactive

COc1ccc(NC(=O)N[C@@H](Cc2ccc(O)cc2)C(=O)N[C@@H](CNC(=O)[C@@H](N)Cc2ccc([N+](=O)[O-])cc2)C(=O)NC[C@H]2O[C@@H](n3ccc(=O)[nH]c3=O)[C@H](O)[C@@H]2O)cc1
Activity (Escherichia coli): inactive
Activity (Staphylococcus aureus): inactive
Activity (Bacillus subtilis): inactive
Activity (Bacillus anthracis): inactive
MIC90 [1]: 12.5 µg/mL (≈ 15 µM)
Activity (Enterococcus faecalis): inactive

CCCNC(=O)N[C@@H](Cc1c[nH]c2ccccc12)C(=O)N[C@@H](CNC(=O)[C@@H](N)Cc1c[nH]c2ccccc12)C(=O)NC[C@H]1O[C@@H](n2ccc(=O)[nH]c2=O)[C@H](O)[C@@H]1O
Activity (Escherichia coli): inactive
Activity (Staphylococcus aureus): inactive
Activity (Bacillus subtilis): inactive
Activity (Bacillus anthracis): inactive
MIC90 [1]: 100 µg/mL (≈ 127 µM)
Activity (Enterococcus faecalis): inactive

CC(=O)c1cccc(NC(=O)N[C@@H](Cc2c[nH]c3ccccc23)C(=O)N[C@@H](CNC(=O)[C@@H](N)CC(N)=O)C(=O)NC[C@H]2O[C@@H](n3ccc(=O)[nH]c3=O)[C@H](O)[C@@H]2O)c1
Activity (Escherichia coli): inactive
Activity (Staphylococcus aureus): inactive
Activity (Bacillus subtilis): inactive
Activity (Bacillus anthracis): inactive
MIC90 [1]: > 200 µg/mL
Activity (Enterococcus faecalis): inactive

N[C@@H](Cc1c[nH]c2ccccc12)C(=O)NC[C@H](NC(=O)[C@H](Cc1c[nH]c2ccccc12)NC(=O)NCCc1ccccc1)C(=O)NC[C@H]1O[C@@H](n2ccc(=O)[nH]c2=O)[C@H](O)[C@@H]1O
Activity (Escherichia coli): inactive
Activity (Staphylococcus aureus): inactive
Activity (Bacillus subtilis): inactive
Activity (Bacillus anthracis): inactive
MIC90 [1]: 50 µg/mL (≈ 58.9 µM)
Activity (Enterococcus faecalis): inactive

CSCC[C@H](NC(=O)NCCc1ccccc1)C(=O)N[C@@H](CNC(=O)[C@@H](N)Cc1ccc([N+](=O)[O-])cc1)C(=O)NC[C@H]1O[C@@H](n2ccc(=O)[nH]c2=O)[C@H](O)[C@@H]1O
Activity (Escherichia coli): inactive
Activity (Staphylococcus aureus): inactive
Activity (Bacillus subtilis): inactive
Activity (Bacillus anthracis): inactive
MIC90 [1]: 100 µg/mL (≈ 125 µM)
Activity (Enterococcus faecalis): inactive

CCCCCCNC(=O)N[C@@H](Cc1c[nH]c2ccccc12)C(=O)N[C@@H](CNC(=O)[C@@H](N)Cc1c[nH]c2ccccc12)C(=O)NC[C@H]1O[C@@H](n2ccc(=O)[nH]c2=O)[C@H](O)[C@@H]1O
Activity (Escherichia coli): inactive
Activity (Staphylococcus aureus): inactive
Activity (Bacillus subtilis): inactive
Activity (Bacillus anthracis): inactive
MIC90 [1]: 25 µg/mL (≈ 30.2 µM)
Activity (Enterococcus faecalis): inactive
